# Screening results as filed in PubChem.
# GSK3A inh: inhibitors of human GSK-3 alpha kinase; P49840; ADP-Glo luminescence, 60 min; inhibition, % at 10 µM; actives 0.1% (n = 320,000); AID 2650;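 active = more than half of replicates show inhibition above 20%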;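 note: GST-tagged GSK-3 alpha with peptide substrate and 25 µM ATP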
# GSK3B inh: human GSK3beta kinase inhibition | activity score (negative = inhibition), % at 10 µM | P49841 | actives 0.038% (n = 300,000) | GST-GSK3beta kinase, ADP-Glo luminescence, 60 min; stronger effect = lower value;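 active = more than half of replicate wells score below -50%, meaning over 50% inhibition versus plate controls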
# Target sequence (P49841 whole entry, looked up): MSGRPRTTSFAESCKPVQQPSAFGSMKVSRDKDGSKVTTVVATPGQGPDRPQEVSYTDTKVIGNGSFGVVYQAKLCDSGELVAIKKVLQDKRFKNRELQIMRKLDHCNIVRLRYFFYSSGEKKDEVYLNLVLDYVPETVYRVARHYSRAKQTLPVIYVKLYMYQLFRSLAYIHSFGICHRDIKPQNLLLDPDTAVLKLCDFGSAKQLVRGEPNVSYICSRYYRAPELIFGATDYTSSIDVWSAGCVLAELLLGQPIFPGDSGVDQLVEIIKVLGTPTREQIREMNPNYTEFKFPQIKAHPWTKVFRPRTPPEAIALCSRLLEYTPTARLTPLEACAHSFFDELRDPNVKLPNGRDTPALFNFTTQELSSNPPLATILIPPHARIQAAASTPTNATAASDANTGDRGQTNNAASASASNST
#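 Test system – GST-tagged human GSK3beta kinase, cell-free · Incubation – 60 min enzyme reaction, room temperature · Signal – ADP-Glo luminescence · Also added – peptide substrate and ATP at 25 µM · Controls – DMSO neutral wells and GW8510 at 20 µM as positive · Buffer or medium – Tris/MgCl2 kinase buffer · Measure – Luminescence-derived activity versus plate DMSO and GW8510 wells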
# CDK5 p35 inh: blocks human CDK5/p35 kinase activity | Q00535+Q15078 | Recombinant CDK5/p35, ADP-Glo luminescence, 60 min | inhibition, % at 10 µM | actives 0.01% (n = 330,000) | AID 488839;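 active = highest replicate inhibition of at least 50% and at least 75% of replicates reaching 50%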
# Dyrk1A ADPGlo: blocks rat Dyrk1A kinase activity; ADP-Glo luminescence, NFATc1 peptide; inhibition, % at 12.5 µM; actives 0.43% (n = 310,000); in the data active = inhibition above about 50%
# STK33 inh: blocks human STK33 kinase activity. Q9BYT3. actives 0.073% (n = 320,000). purified STK33, MBP phosphorylation, ADP-Glo luminescence. inhibition, % at 10 µM;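 active = inhibition at or above 25%, using the most active replicate where run in duplicate; inactive = inhibition below 25%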
# A number is an active result; 0 = inactive; - = no result shown. The entries come from a sample that favours hits as a whole.
SMILES,GSK3A inh,GSK3B inh,CDK5 p35 inh,Dyrk1A ADPGlo,STK33 inh
Cc1ccc(CSc2nnc(SCC(=O)N/N=C/c3ccc(C(=O)O)cc3)s2)cc1,0,0,0,0,0
COc1ccc(-c2nc(-c3ccccn3)no2)cc1,0,0,0,0,29
Nc1c(CO)nnn1-c1ccccc1,50,0,0,0,0
CCOc1cccc(-c2c(C(=O)N/N=C/c3ccncc3)nnn2-c2nonc2N)c1,0,0,0,60.0,0
Nc1nc(NCCO)nc(NC2CCCCC2)c1[N+](=O)[O-],86.2,0,0,0,0
COc1cc(C2c3sc(=O)[nH]c3SC3C4CCC(C4)C23)ccc1O (stereo unspecified),78,0,0,0,0
COCCCNc1nc(N)c([N+](=O)[O-])c(Nc2ccccc2OC)n1,74,0,0,0,0
Fc1ccc(/C=N/Nc2ncnc3nc[nH]c23)cc1F,65,0,0,0,0
Fc1ccc(-c2cnc[nH]2)cc1,0,0,0,0,29
COc1cc(OC)cc(C(=O)N2CCN(c3ccccn3)CC2)c1,0,0,0,0,0
Cc1nn(C)c(Cl)c1C(=O)NCC(=O)Nc1ccc(C(C)C)cc1,0,0,0,0,0
COc1ccc2nc(NC(=O)CSc3n[nH]c(N)n3)sc2c1,57.8,0,0,0,0
COC(=O)CSc1ccc2nnc(-c3ccc(F)cc3)n2n1,60.3,-77.6,0,0,0
COC1(OC)N=C(N)C2(C#N)C(c3ccc(F)cc3)C12C#N (stereo unspecified),0,0,0,0,0
Cc1csc(=O)n1CCC(=O)OCC(=O)NNC(=O)c1ccccc1,0,0,0,0,0
CC(=O)NC12CC3CC(C1)CC(C(=O)Nc1cccc(S(=O)(=O)N4CCCCCC4)c1)(C3)C2,-,-,0,0,-
Cc1cc(O)ccc1NS(=O)(=O)c1ccc2c3c(cccc13)C(=O)N2,0,0,0,0,41
O=C(O)C(c1ccccc1)C(O)c1ccc2c(c1)OCO2 (stereo unspecified),-,-,0,0,-
Brc1cccc(CSc2nnc(-c3ccncc3)o2)c1,59,-70,0,0,0
COc1ccc(Nc2nc(NCCCN3CCOCC3)nc(N)c2[N+](=O)[O-])cc1,85,-56,0,0,0
COc1ccc(C)cc1NC(=O)c1cccc(C(=O)Nc2cc(C)ccc2OC)n1,0,0,0,0,0
CCOC(=O)c1nnn(-c2nonc2N)c1-c1ccc(OCC)cc1,50.4,0,0,0,0
CCOc1cccc(-c2c(C(=O)N/N=C/c3ccoc3)nnn2-c2nonc2N)c1,0,0,-,-,0
Cn1c(N)c(C(=O)CSc2nc(N)cc(N)n2)c(=O)n(C)c1=O,0,0,0,0,0
O=C1NC2c3ccccc3C(=O)N2c2c1cnn2-c1ccccc1 (stereo unspecified),0,0,0,0,28.0
SMILES,GSK3A inh,GSK3B inh,CDK5 p35 inh,Dyrk1A ADPGlo,STK33 inh
O=S(=O)(c1cnc[nH]1)N1CCN(c2ccc(F)cc2)CC1,0,0,0,0,0
NNc1nc(Nc2ccccc2)nc(Nc2ccccc2)n1,0,0,0,0,0
CN(c1ncnc(N)c1[N+](=O)[O-])C1CCS(=O)(=O)C1 (stereo unspecified),55,0,0,0,0
CCOC(=O)Cc1nnc(NC(=O)COc2ccc(OC)cc2)s1,0,0,0,-,0
C/C(=C/c1ccccc1)C(=O)N1CCN(c2ccc(F)cc2)CC1,0,0,0,0,0
C/C(=N\NC(=O)c1nnn(-c2nonc2N)c1-c1cccs1)c1cccc(O)c1,65.5,0,0,0,0
COc1cc(C(=O)N2CCN(c3ccccn3)CC2)cc(OC)c1OC,0,0,89,0,0
c1ccc2c(CSc3nnc(-c4ccncc4)o3)cccc2c1,0,0,0,0,0
COC(=O)/C=C1\SC(=Nc2ccc(Cl)c(Cl)c2)NC1=O,0,0,0,0,0
NS(=O)(=O)c1ccc(NC(=O)CSc2nnc(-c3ccc(O)cc3)o2)cc1,53,0,0,0,0
CC(C)(C)C(=O)NC(=S)Nc1sc2c(c1C(N)=O)CCC2,69,0,0,0,0
CCOc1ccc(NC(=O)CSc2ccc(-c3cccnc3)nn2)cc1,0,0,0,0,0
CCn1c2ccc(C)cc2c2nc3cc(C(=O)O)ccc3nc21,0,0,0,0,57
COCCCNc1nc(N)c([N+](=O)[O-])c(NCc2ccccc2)n1,0,0,0,0,0
CCOC(=O)c1cnc2ccc(OC)cc2c1Nc1ccc(N2CCN(C)CC2)cc1,84,-59,0,0,0
